SMILES strings stand for the structures. Values joined by “and” are separate entries in the source; they are usually repeats but may differ in a detail not shown here. Equal values may be shown once. Active and inactive are the calls of the source.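 How the source made its calls: active means over 50% block of current through the KCNK9 TASK-3 potassium channel at 10 µM compound; inactive means the rest.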

In general, IC50 refers to the concentration needed to halve the response being measured.

Potassium channel subfamily K member 9 (Homo sapiens), sequence (Q9NPC2 whole entry, looked up): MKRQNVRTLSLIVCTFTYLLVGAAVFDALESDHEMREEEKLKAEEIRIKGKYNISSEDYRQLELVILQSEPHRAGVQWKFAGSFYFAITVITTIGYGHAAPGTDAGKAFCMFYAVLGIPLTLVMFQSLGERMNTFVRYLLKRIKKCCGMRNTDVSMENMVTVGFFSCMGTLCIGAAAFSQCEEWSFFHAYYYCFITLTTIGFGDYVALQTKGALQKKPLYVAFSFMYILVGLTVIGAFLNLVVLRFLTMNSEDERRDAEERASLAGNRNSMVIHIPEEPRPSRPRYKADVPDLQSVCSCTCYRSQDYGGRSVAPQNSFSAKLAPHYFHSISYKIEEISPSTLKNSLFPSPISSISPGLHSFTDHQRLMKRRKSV

This experiment has as its target Potassium channel subfamily K member 9 (Homo sapiens) (UniProt Q9NPC2). Put plainly: KCNK9 current inhibition by patch clamp, SAR follow-up, cell-based, automated electrophysiology, HEK293 (AID 623898). The following applies: HEK293 KCNK9, QPatch automated patch clamp current. The method, boiled down: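 material = HEK293 cells with tetracycline-inducible stable human KCNK9 expression | medium = 140 mM potassium external buffer, pH 7.40 | doses = cumulative compound concentration series on each cell | times = 5 min compound exposure per concentration | technique = automated whole-cell voltage clamp, current at -30 mV | read-out basis = per-cell IC50, Hill slope fixed at 1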
Background: In patch-clamp work, channel activity is measured electrically.
For the compound `Cc1cccc(-c2n[nH]c(=S)n2C(C)C2CC3CCC2C3)c1` (centres undefined), the IC50 is 760 nM. Still for that read-out and setting: the value for `CCOc1ccccc1NC(=O)c1cccc(NC(=O)C2CCCCC2)c1` was 1110 nM; that for `COc1ccccc1C(=O)Nc1cccc(NC(=O)c2cccc(C)c2)c1` was 1490 nM; that for `Cc1cccc(C(=O)Nc2cccc(NC(=O)c3cccc(C)c3)c2)c1` was 2240 nM. Same read-out and setting: the value for `Cc1ccccc1-c1n[nH]c(=S)n1C(C)C1CC2CCC1C2` (centres undefined) was 960 nM. Same read-out and setting: the same measure for `CC(C1CC2CCC1C2)n1c(-c2ccco2)n[nH]c1=S` (centres undefined): 250 nM and 230 nM. In the case of `CCOc1ccccc1NC(=O)c1cccc(NC(=O)CC2CCCCC2)c1`, the IC50 is 4730 nM. Turning to `S=c1[nH]nc(-c2ccco2)n1CC1CCCCC1`, the IC50 was 3780 nM. The same measure, in the same setting: the value for `CCOc1ccccc1C(=O)Nc1cccc(NC(=O)c2ccccc2OC)c1` was 180 nM; that for `COc1ccccc1-c1n[nH]c(=S)n1C(C)C1CC2CCC1C2` (centres undefined) was 1040 nM. As to `Cc1ccc(C(=O)Nc2cccc(NC(=O)c3ccccc3)c2)cc1`, the outcome was inactive. For `CC(C1CC2CCC1C2)n1c(-c2ccsc2)n[nH]c1=S` (centres undefined), the IC50 is 620 nM. On the same count and under the same terms, the value for `COc1ccccc1C(=O)Nc1cccc(NC(=O)c2ccccc2C(C)C)c1` was 670 nM; that for `CCOc1ccccc1C(=O)Nc1cccc(NC(=O)c2cccc(C)c2)c1` was 380 nM.

Take `O=C(Nc1cccc(NC(=O)c2ccc(C(F)(F)F)cc2)c1)c1ccccc1`: the result was inactive. Turning to `CC(C1CC2CCC1C2)n1c(-c2ccccc2Cl)n[nH]c1=S` (centres undefined), the IC50 is 950 nM. The same measure, in the same setting: the value for `COc1ccccc1NC(=O)c1cccc(NC(=O)c2ccccc2)c1` was 8480 nM; that for `CC(C1CC2CCC1C2)n1c(-c2cccc(N(C)C)c2)n[nH]c1=S` (centres undefined) was 1720 nM; that for `C[C@@H](C1CCCCC1)n1c(-c2ccco2)n[nH]c1=S` was 6660 nM. On the same count and under the same terms, the value for `Cc1ccccc1C(=O)Nc1cccc(NC(=O)c2ccccc2)c1` was 270 nM; that for `COc1ccccc1C(=O)Nc1cccc(NC(=O)c2ccccc2OC(F)(F)F)c1` was 600 nM; that for `CCOc1ccccc1NC(=O)c1cccc(NC(=O)c2cccc(C)c2)c1` was 2380 nM.

Take `C[C@H](C1CCCCC1)n1c(-c2ccsc2)n[nH]c1=S`: the concentration for half-maximal inhibition (IC50) is 680 nM.

Turning to `CC(C1CC2CCC1C2)n1c(-c2ccoc2)n[nH]c1=S` (centres undefined), the IC50 was 940 nM. Same read-out and setting: the value for `COc1ccccc1C(=O)Nc1cccc(NC(=O)c2ccccc2OC)c1` was 710 nM; that for `COc1cccc(C(=O)Nc2cccc(NC(=O)c3ccccc3)c2)c1` was 420 nM. The same measure, in the same setting: the same measure for `CCOc1ccccc1C(=O)Nc1cccc(NC(=O)c2ccccc2C(F)(F)F)c1`: 250 nM. The same measure, in the same setting: the value for `C[C@H](C1CCCCC1)n1c(-c2ccco2)n[nH]c1=S` was 510 nM; that for `CCOc1ccccc1NC(=O)c1cccc(NC(=O)c2ccccc2)c1` was 2140 nM. In the case of `CC(C1CC2CCC1C2)n1c(-c2ccccc2F)n[nH]c1=S` (centres undefined), the IC50 was 250 nM. On the same count and under the same terms, the value for `COc1ccc(CCSc2nnc(-c3ccco3)n2C(C)C2CC3CCC2C3)cc1OC` (centres undefined) was 5480 nM; that for `Cc1cccc(C(=O)Nc2cccc(NC(=O)c3ccccc3OC(F)(F)F)c2)c1` was 990 nM; that for `Cc1cccc(C(=O)Nc2cccc(NC(=O)c3ccccc3C)c2)c1` was 480 nM.

As to `CC(C)n1c(-c2ccco2)n[nH]c1=S`, the outcome was inactive. As for `O=C(Nc1cccc(NC(=O)c2ccccc2C(F)(F)F)c1)c1ccccc1`, the IC50 is 850 nM. As for `CCOc1ccccc1C(=O)Nc1cccc(NC(=O)C2CCCC2)c1`, the IC50 was 490 nM. Same read-out and setting: the same measure for `Cc1cccc(C(=O)Nc2cccc(NC(=O)c3ccccc3OCC(C)C)c2)c1`: 2520 nM. `C[C@H]([C@@H]1CC2CC[C@H]1C2)n1c(-c2ccsc2)n[nH]c1=S`: the outcome was inactive. Consider `CC(CC1CC2CCC1C2)n1c(-c2ccco2)n[nH]c1=S` (centres undefined), for which the IC50 is 590 nM. The same measure, in the same setting: the value for `Cc1cccc(C(=O)Nc2cccc(NC(=O)c3ccco3)c2)c1` was 950 nM; that for `CCOc1ccccc1NC(=O)c1cccc(NC(=O)c2ccccc2OC(F)(F)F)c1` was 1490 nM; that for `CCOc1ccccc1NC(=O)c1cccc(NC(=O)c2cccc(C(F)(F)F)c2)c1` was 2100 nM. Same read-out and setting: the value for `CCOc1ccccc1NC(=O)c1cccc(NC(=O)CC2CCCC2)c1` was 3900 nM. Same read-out and setting: the value for `CC(C1CC2CCC1C2)n1c(-c2ccco2)nn(CCc2ccncc2)c1=S` (centres undefined) was 490 nM; that for `COc1ccccc1NC(=O)c1cccc(NC(=O)C2CCCC2)c1` was 3160 nM. As to `CCOc1ccccc1NC(=O)c1cccc(NC(=O)c2ccccc2C(F)(F)F)c1`, the IC50 is 520 nM. On the same count and under the same terms, the same measure for `CC(C1CC2CCC1C2)n1c(-c2cccc(Cl)c2)n[nH]c1=S` (centres undefined): 960 nM; for `C[C@@H]([C@@H]1CC2CC[C@H]1C2)n1c(-c2ccsc2)n[nH]c1=S`: 410 nM and 680 nM.

Regarding `O=C(Nc1cccc(NC(=O)C2CCCCC2)c1)c1ccccc1`, the concentration for half-maximal inhibition (IC50) is 8100 nM.

For the compound `COc1ccc(-c2n[nH]c(=S)n2C(C)C2CC3CCC2C3)cc1` (centres undefined), the IC50 is 330 nM. In the case of `COc1cccc(-c2n[nH]c(=S)n2C(C)C2CC3CCC2C3)c1` (centres undefined), the IC50 was 280 nM.

For the compound `O=C(Nc1cccc(NC(=O)c2ccccn2)c1)c1ccccc1`, the IC50 is 6100 nM.

For `C[C@@H]([C@@H]1CC2CC[C@H]1C2)n1c(-c2ccco2)n[nH]c1=S`, the IC50 is 410 nM. Same read-out and setting: the value for `CC(C1CC2CCC1C2)n1c(-c2ccccc2)n[nH]c1=S` (centres undefined) was 1240 nM.

The values are drawn from PubChem BioAssay AID623898 (Johns Hopkins Ion Channel Center, 2012).
